Calpain2 inh: inhibitors of pig calpain II, primary screen, biochemical, fluorogenic peptide substrate, 1536-well | purified calpain II, 30 min | inhibition, % at 16 µM | actives 0.37% (n = 220,000);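 active = inhibition above about 50%, limit read from the data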
FXIIa inh: human FXIIa protease inhibitors, primary screen, biochemical, 1536-well | purified FXIIa, Boc-QGR-AMC fluorogenic substrate, 2 h | AID 800, 2007 | inhibition, % at 5 µM | actives 0.3% (n = 220,000) | Coagulation factor XII (Homo sapiens), P00748; in the data active = inhibition above about 40%
KLK5 inh: human KLK5 protease inhibitors, primary screen, biochemical, 1536-well. inhibition, % at 5 µM. recombinant hK5, fluorogenic AMC substrate cleavage. actives 0.59% (n = 210,000). AID 873, 2007. Kallikrein-5 (Homo sapiens), Q9Y337;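 active = inhibition of 40% or more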
Furin inh: human furin inhibitors, primary screen, biochemical, fluorescence intensity; actives 0.061% (n = 220,000); inhibition, % at 20 µM or 30 µM; purified furin, fluorogenic substrate cleavage; P09958; in the data active = inhibition above about 25%
Target sequence (P09958 108-714 limits assumed): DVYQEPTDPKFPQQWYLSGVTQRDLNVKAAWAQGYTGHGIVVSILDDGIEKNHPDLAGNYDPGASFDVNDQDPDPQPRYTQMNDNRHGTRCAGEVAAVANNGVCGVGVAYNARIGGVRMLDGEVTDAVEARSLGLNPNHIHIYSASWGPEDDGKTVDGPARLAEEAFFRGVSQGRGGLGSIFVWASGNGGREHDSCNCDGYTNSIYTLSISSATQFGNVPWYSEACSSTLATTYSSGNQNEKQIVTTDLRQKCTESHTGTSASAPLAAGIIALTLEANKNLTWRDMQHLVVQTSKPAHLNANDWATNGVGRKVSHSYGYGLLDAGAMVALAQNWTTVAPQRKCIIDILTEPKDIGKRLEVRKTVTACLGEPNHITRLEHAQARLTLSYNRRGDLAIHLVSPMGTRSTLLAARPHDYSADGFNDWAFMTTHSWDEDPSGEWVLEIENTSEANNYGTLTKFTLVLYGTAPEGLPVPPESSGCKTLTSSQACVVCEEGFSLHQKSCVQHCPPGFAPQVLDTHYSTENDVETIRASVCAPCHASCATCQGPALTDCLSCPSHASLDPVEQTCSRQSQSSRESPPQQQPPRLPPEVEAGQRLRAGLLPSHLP
FXIa inh 1536: human FXIa protease inhibitors, primary screen, biochemical, 1536-well; Coagulation factor XI (Homo sapiens), P03951; purified FXIa, Boc-Glu-Ala-Arg-AMC fluorogenic substrate; inhibition, % at 5 µM; actives 0.14% (n = 220,000);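 active = inhibition of at least 40%; inactive = inhibition below 40%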;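 note: fluorescence of freed AMC excited at 355 nm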
thrombin 1536: human alpha-thrombin inhibitors, primary screen, counter-screen for coagulation protease inhibitor project, biochemical, 1536-well, fluorogenic AMC substrate | Boc-VPR-AMC fluorogenic substrate cleavage | inhibition, % at 5 µM | actives 0.26% (n = 220,000) | AID 1046, 2008;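 active = inhibition at or above 40%; inactive = inhibition below 40%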
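Assay system: human alpha-thrombin enzyme. Reagent: Boc-VPR-AMC substrate, 15 µM final. Compound dosing: one concentration per compound, 5 µM, with 0.2% DMSO. Incubation: room-temperature reaction. Technique: AMC fluorescence, 355/460 nm. Measure: % inhibition relative to enzyme controls and enzyme-free blanks.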
Of the large screens only hits and unclear results are named; the others gave an inactive call. Rows were chosen to be rich in hits. Some 1.4% of all compounds tested hit in one or more screens of this group.

COc1cccc(-c2nc3ccccc3c(=O)o2)c1	thrombin 1536 65
C=C(C)CNC(=S)N/N=C/c1ccc(NC(C)=O)cc1	Calpain2 inh 62
COc1ccc2[nH]c(=O)c(CN(CCO)S(=O)(=O)c3ccc(C)cc3)cc2c1	none
CN1CCCN(C(=O)c2cc(-c3cccc4ccccc34)nc3ccccc23)CC1	none
CCOC(=O)C(=O)Nc1nc(-c2ccccc2)c(-c2ccccc2)o1	none
CCOC(=O)CSc1nnc(NC(=O)c2cc([N+](=O)[O-])cc([N+](=O)[O-])c2)s1	thrombin 1536 92.2
CCSc1nnc(NC(=O)[C@H](C)N2C(=O)C3CC=CCC3C2=O)s1 (stereo not given in full)	KLK5 inh 46, FXIa inh 1536 56
O=C(NCc1ccccc1Cl)c1cccc(C(F)(F)F)c1	KLK5 inh 41
O=C(Cc1c[nH]c2ccccc12)N1CCc2ccccc21	Furin inh 35
CCCCCCCCCn1c2c(c(=N)c3c1CCC3)CCCC2	Calpain2 inh 57.9
Cc1ccsc1CNC(=O)c1c(-c2ccccc2)noc1C	KLK5 inh 42
CCn1c(-c2ccccc2)ccc(C#N)c1=O	none
Cc1c(NC(=O)c2ccc(Br)o2)cccc1C(=O)O	FXIIa inh 45
COCCNC(=O)CSc1nnc2c(Cl)cc(Cl)cn12	FXIIa inh 56.0, KLK5 inh 52.1
O=C(Cn1c(-c2ccccn2)nc2ccccc21)N/N=C/c1cccnc1	KLK5 inh 113, FXIa inh 1536 48
COc1ccccc1NC(=S)N(CCCN(C)C)Cc1cc2cc3c(cc2[nH]c1=O)OCO3	none
Nn1c(C2CCCCC2)nc2ccccc2c1=O	FXIIa inh 62, FXIa inh 1536 58
NC(=O)c1ccsc1NC(=O)c1coc2ccccc2c1=O	none
Cc1cnc(NC(=O)c2c(-c3ccccc3)noc2C)s1	none
CCC(=O)Nc1ccc(C(=O)NNC(=O)c2cc(OC)c(OC)c(OC)c2)cc1	none
O=C(N=Nc1c(O)[nH]c2ccc(F)cc12)C1COc2ccccc2O1 (stereo not given)	none
O=C(CNC(=S)N(Cc1ccccc1)Cc1ccccc1F)NCCc1ccccc1	FXIIa inh 41
COc1cc(OC)cc(C(=O)NNC(=O)c2ccccc2Br)c1	thrombin 1536 88.6
C=C(C)CNC(=S)N/N=C(\C)c1cccc(NC(C)=O)c1	KLK5 inh 75, FXIa inh 1536 49
CCCCOC(=O)CSc1nc2ccccc2o1	none
CC(=O)Nc1ccccc1C(=O)C(=O)Nc1cccc(C(=O)NCC2CCCO2)c1 (stereo not given)	Calpain2 inh 93
CC1(c2ccccc2)NC(=O)N(N)C1=O (stereo not given)	none
Fc1cc(F)c2nc(N3CCCC3)sc2c1	FXIIa inh 103
Cn1c(/C(C#N)=C/C2CC=CCC2)nc2ccccc21 (stereo not given)	KLK5 inh 46.5
CCOC(=O)c1c(C)nc(-c2ccccc2)nc1NC(=O)CC	KLK5 inh 58.2
Cc1ccc(Cl)cc1N1CCN(C(=O)Cc2cn(C)c3ccccc23)CC1	Calpain2 inh 55.1
CCOc1ccc(NC(=O)CSc2nc3ccccc3c(=O)n2CCCC(=O)NCCCN2CCCC2=O)cc1	none
COc1ccc2cc(C3C(C#N)=C(N)OC(C)=C3C(C)=O)c(Cl)nc2c1 (stereo not given)	KLK5 inh 42.1
C=CCn1c(SCc2ccc(OC)cc2)nnc1-c1cccnc1	KLK5 inh 49.6
O=C(C[n+]1cnn(CC(=O)c2ccc(Cl)cc2Cl)c1)c1ccc([N+](=O)[O-])cc1	thrombin 1536 51
CCc1ccc2nc(NC(=O)Cn3cnc4ccccc4c3=O)sc2c1	Calpain2 inh 72.0
CCOC(=O)c1c(N)sc(C(=O)N2CCCC(C(N)=O)C2)c1C (stereo not given)	none (no result: Calpain2 inh, FXIIa inh, KLK5 inh, FXIa inh 1536, thrombin 1536)
Cc1cc(C)c(C#N)c(SCc2ccc([N+](=O)[O-])cc2)n1	FXIIa inh 41
Cn1cc(C(=O)NCc2cccs2)c(=O)c2cc(S(=O)(=O)N3CCCC3)ccc21	thrombin 1536 74
CCCCNC(=S)N/N=C/c1cc(C)ccc1C	none
CCCc1nnc(SCC(=O)N2CCCCC2)n1CC1CCCO1 (stereo not given)	KLK5 inh 56.8
c1ccc2c(C3=NNC(=NC4CC4)SC3)c[nH]c2c1	none
O=C(c1cccs1)n1nc(-c2ccccc2)nc1NCc1ccco1	none
COc1ccc(N2C(=O)C(Cl)=C(N3CCCC(C)C3)C2=O)cc1 (stereo not given)	FXIIa inh 57.1, FXIa inh 1536 43.6
O=C(C1CC=CCC1)N1CCC(CO)(Cc2ccc(Cl)cc2)CC1 (stereo not given)	none (no result: KLK5 inh)
Cc1cc(C(=O)CCl)c(C)n1-c1cccc(S(=O)(=O)N2CCOCC2)c1	none
O=C(Nc1ccc(Nc2ccccc2)cc1)c1ccc(Br)o1	none
Cc1ccc(NC(=O)CCn2cccc2)cc1C	FXIIa inh 43.0
COc1cc2c(cc1OC)C(Nn1cnnc1)=NC1(CCCC1)C2	none
COCCNC(=S)N1CCC(NC(=O)Nc2ccc(C)cc2)CC1	none
O=C(NC1CCCC1)C(c1ccccn1)N(C(=O)c1csnn1)C1CC1 (stereo not given)	FXIa inh 1536 44
Cc1ccc2c(c1)nnn2C1CCN(S(=O)(=O)c2ccc(C(=O)N(C)C)cc2)CC1	none
Cc1ccc(C2=CSC3=NS(=O)(=O)CCN23)cc1	none
O=[N+]([O-])c1cc(C(F)(F)F)ccc1NCCNC(=S)Nc1ccc(Cl)cc1	Calpain2 inh 52
O=C(CN(Cc1cccs1)C(=O)CCC(=O)Nc1nccs1)NCc1ccccc1	FXIIa inh 106.8, KLK5 inh 104.6
COc1cc(/C=C2/SC(=O)NC2=O)ccc1Oc1ccc([N+](=O)[O-])cc1[N+](=O)[O-]	Calpain2 inh 63.5
Clc1ccccc1CN1CCN(CCCc2ccccc2)CC1	FXIIa inh 97.6
C#CCOCCOCCOCCNc1nc(N2CCN(C(=O)C([C@@H](C)CC)n3cc(C(N)Cc4ccc(O)cc4)nn3)CC2)nc(N2CCN(C(=O)[C@H](CCC(=O)O)n3cc(C(N)[C@H](C)CC)nn3)CC2)n1 (stereo not given in full)	none
COc1cc(CNCCO)cc(Cl)c1OCc1ccc(Cl)cc1Cl	none
O=C(N/N=C/c1ccccc1C(=O)O)c1ccccc1Br	KLK5 inh 59.6, FXIa inh 1536 61.9

From PubChem BioAssay
